Source: ChEMBL document CHEMBL1154242, “ent-Kaurane and cembrane diterpenoids from Isodon sculponeatus and their cytotoxicity” (J Nat Prod, 2009)

Key:
Assay type in all cases: functional, cell-based
[1] = system: HepG2; assay: Cytotoxicity against human HepG2 cells after 48 hrs; settings: HepG2, 48 h
Summary of the method: (§1)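 Cells from the Shanghai Cell Bank were kept in RPMI1640 with 15% hormone-free heat-inactivated FBS, 2 mM glutamine, 100 U/mL penicillin G and 100 µg/mL streptomycin. Seeding was 5 × 10^4 cells/mL for K562 and 4 × 10^4 cells/mL for A549 and HepG2. Cells were exposed to compound for 48 h, and viability was read by CCK-8 at 450 and 650 nm. IC50 values come from triplicate experiments.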

[2] = system: K562; assay: Cytotoxicity against human K562 cells after 48 hrs; settings: K562, 48 h; summary of the method: as §1
[3] = system: A549; assay: Cytotoxicity against human A549 cells after 48 hrs; settings: A549, 48 h; summary of the method: as §1

Row | SMILES | IC50 [1] | IC50 [2] | IC50 [3]
1 | C=C1[C@@H](O)[C@]23[C@H](O)[C@H]1CC[C@H]2[C@@]12CO[C@@]3(O)[C@@H](O)[C@@H]1C(C)(C)CC[C@@H]2O [ENMENOL] | > 10 µM | > 10 µM | > 10 µM
2 | C=C1C(=O)[C@]23C[C@H]1C[C@@H](O)[C@H]2[C@@]1(COC3=O)[C@@H]2[C@H]3OC[C@]2(C)CC[C@H]1O3 [SCULPONEATIN C] | 0.68 µM | 0.78 µM | 2.73 µM
3 | C=C1[C@@H]2C[C@@H](O)[C@@H]3[C@](C2)(C(=O)O[C@H]2CC[C@@]4(C)CO[C@H]5OC[C@]23[C@H]54)[C@@H]1O [SCULPONEATIN B] | > 10 µM | > 10 µM | > 10 µM
4 | C=C1[C@@H]2C[C@@H](O)[C@@H]3[C@](C2)(C(=O)O[C@H]2CC[C@]4(C)[C@H]5[C@H](OC[C@@]253)O[C@@H]4O)[C@@H]1O [SCULPONIN J] | > 10 µM | > 10 µM | > 10 µM
5 | C=C1C(=O)[C@]23C[C@H]1C[C@H](O)[C@H]2[C@@]12CO[C@@H](O)[C@@H]1C(C)(C)CC[C@@H]2OC3=O [EPINODOSIN] | 1.62 µM | 0.56 µM | 2.1 µM
6 | C=C1[C@@H]2C[C@@H](O)[C@H]3[C@@]45CO[C@@](O)([C@@H](O)[C@@H]4C(C)(C)CC[C@@H]5O)[C@]3(C2)[C@@H]1O [NERVOSANIN B] | > 10 µM | > 10 µM | > 10 µM
7 | C=C1[C@@H]2C[C@@H](O)[C@@H]3[C@](C2)(C(=O)O[C@H]2C[C@H](O)C(C)(C)[C@H]4[C@H](O)OC(=O)[C@@]243)[C@@H]1O [EMEMOGIN] | > 10 µM | > 10 µM | > 10 µM
8 | C[C@]12CC[C@@H]3OC(=O)[C@@]45C[C@@H](C[C@@H](O)[C@H]4[C@]34CO[C@H](OC1)[C@H]24)[C@@]1(CCC2=C(O1)[C@]13C[C@H]2C[C@@H](O)[C@H]1[C@]12CO[C@@H]4OC[C@](C)(CC[C@@H]1OC3=O)[C@@H]42)C5=O [SCULPONIN D] | 1.12 µM | 1.5 µM | 1 µM
9 | C=C1C(=O)[C@]23C[C@H]1C[C@@H](O)[C@H]2[C@]12CO[C@@H]4OC[C@](C)(CC[C@@H]1OC3=O)[C@@H]42 [SCULPONEATIN A] | 1.77 µM | 1.62 µM | 1.9 µM
10 | C=C1C(=O)[C@]23C[C@H]1CC[C@H]2[C@@]12CO[C@@H](O)[C@@H]1C(C)(C)[C@@H](O)C[C@@H]2OC3=O [ENEMIN] | 2.02 µM | 1.62 µM | > 10 µM
11 | C=C1C(=O)O[C@H]2/C=C(\C)C[C@@H]3C=C(CC/C=C(\C)CC[C@H]12)C(=O)O3 | 1.4 µM | 1.25 µM | 1.96 µM
12 | C=C1C(O)[C@]23C[C@H]1C[C@H](O)[C@H]2[C@]12CCC[C@@](C)(CO)[C@H]1[C@H](O)[C@]3(O)OC2 (some centres undefined) [SCULPONIN K] | > 10 µM | > 10 µM | > 10 µM
13 | C=C1[C@@H]2C[C@H](O)[C@@H]3[C@](C2)(C(=O)OC2O[C@H](O)[C@@H]4[C@@](C)(CO)CC[C@H](O)[C@]243)[C@@H]1O (some centres undefined) [SCULPONEATIN D] | > 10 µM | > 10 µM | > 10 µM
14 | C=C1C(=O)O[C@H]2/C=C(\C)C[C@@H]3C=C(C/C=C/[C@@](C)(OO)CC[C@H]12)C(=O)O3 | 0.9 µM | 1.2 µM | 1.55 µM
15 | CC1(C)CC[C@@H]2OC(=O)[C@@]34C[C@@H](C[C@H](O)[C@H]3[C@]23CO[C@@H](O)[C@H]13)[C@@H](CO)C4=O [MAOYECRYSTAL D] | > 10 µM | > 10 µM | > 10 µM
16 | C=C1[C@@H]2C[C@@H](O)[C@@H]3[C@](C2)(C(=O)O[C@H]2CC[C@@]4(C)[C@H](O)O[C@H]5OC[C@]23[C@H]54)[C@@H]1O [SCULPONIN I] | > 10 µM | > 10 µM | > 10 µM
17 | C=C1C(=O)[C@]23C[C@H]1C[C@@H](O)[C@H]2[C@]12CO[C@@H]4O[C@H](O)[C@](C)(CC[C@@H]1OC3=O)[C@@H]42 [SCULPONIN H] | > 10 µM | > 10 µM | > 10 µM
18 | CC1(C)[C@H]2[C@H](O)OC[C@@]23[C@H](C[C@@H]1O)OC(=O)[C@@]12C[C@@H](C[C@@H](O)[C@H]13)[C@@]1(CCC3=C(O1)[C@]14C[C@H]3C[C@@H](O)[C@H]1[C@]13CO[C@@H]5OC[C@](C)(CC[C@@H]1OC4=O)[C@@H]53)C2=O [SCULPONIN E] | 1.62 µM | 2 µM | 1.85 µM
19 | C=C1C(=O)O[C@H]2/C=C(\C)C[C@@H]3C=C(CC[C@@H](OO)C(=C)CC[C@H]12)C(=O)O3 | 3.11 µM | 4.3 µM | 4.18 µM
20 | C=C1C(=O)[C@]23C[C@H]1C[C@@H](O)[C@H]2[C@]12CO[C@H]4O[C@@H](O)[C@](C)(CC[C@@H]1OC3=O)[C@@H]42 [SCULPONIN G] | > 10 µM | > 10 µM | > 10 µM
21 | C=C1[C@@H]2CC(=O)[C@H]3[C@]45C=CC[C@@](C)(CO)[C@H]4[C@H](O)[C@](O)(OC5)[C@]3(C2)[C@@H]1O [SCULPONIN L] | > 10 µM | > 10 µM | > 10 µM
22 | C=C1[C@@H]2C[C@H](O)[C@@H]3[C@](C2)(C(=O)O[C@H]2C[C@H](O)C(C)(C)[C@H]4[C@H](O)OC[C@@]243)[C@@H]1OC(C)=O [SCULPONIN F] | > 10 µM | > 10 µM | > 10 µM
23 | C=C1C(=O)[C@]23C[C@H]1C[C@@H](O)[C@H]2[C@@]12CO[C@@H](O)[C@@H]1C(C)(C)CC[C@@H]2OC3=O [NODOSIN] | 1.92 µM | 0.54 µM | > 10 µM
